# Measurements published in ChEMBL document CHEMBL1157747, “Discovery, structure-activity relationships, pharmacokinetics, and efficacy of glucokinase activator (2R)-3-cyclopentyl-2-(4-methanesulfonylphenyl)-N-thiazol-2-yl-propionamide (RO0281675)” (J Med Chem, 2010).
# Calls of active or inactive are those of the source. The calls are words filed in the database; no cut-off is given here.
# Experiments:
# [1] = system: Glucokinase (Homo sapiens); experiment: Activity of glucokinase assessed as stimulatory concentration required to increase 1.5 fold enzymatic activity
# [2] = Aqueous solubility of the compound; format: physicochemical
# [3] = system: Glucokinase (Homo sapiens); experiment: Activity of glucokinase at 30 uM
# Mus musculus = experiment: Reduction in glucose AUC in C57BL/6J mouse at 50 mg/kg, po pretreated 30 mins by oral glucose tolerance test relative to control; format: functional, organism-based; set-up: dose 50 mg/kg
# Outline: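 Male C57BL/6J mice got a single oral 50 mg/kg dose and underwent an oral glucose tolerance test. Fasting glucose and glucose tolerance were compared with vehicle-treated animals. Values are mean ± STD, n = 6 per time point; Student's t test, P < 0.05.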
# [4] = AUC (0 to infinity) in CD rat at 30 mg/kg, po; format: ADME, organism-based; set-up: time infinity, dose 30 mg/kg, route oral; conditions: plasma
# [5] = Oral bioavailability in CD rat at 30 mg/kg; format: ADME, organism-based; conditions: in vivo
# Pancreatic islet = experiment: […] of glucose-stimulated insulin secretion in C57BL/6J mouse isolated pancreatic islets cells after 4 to 5 days
# [6] = Cmax in CD rat at 10 mg/kg, po; format: ADME, organism-based; set-up: dose 10 mg/kg, route oral; conditions: in vivo
# [7] = AUC (0 to infinity) in CD rat at 5 mg/kg, iv; format: ADME, organism-based; set-up: time infinity, dose 5 mg/kg, route intravenous; conditions: plasma
# [8] = Cmax in CD rat at 30 mg/kg, po; format: ADME, organism-based; set-up: dose 30 mg/kg, route oral; conditions: in vivo
# [9] = system: Glucokinase (Homo sapiens); experiment: Activation of glucokinase assessed as […] in Km at 20 uM relative to control
# [10] = system: Glucokinase (Homo sapiens); experiment: Activation of glucokinase at 20 uM relative to control
# [11] = AUC (0 to infinity) in CD rat at 10 mg/kg, po; format: ADME, organism-based; set-up: time infinity, dose 10 mg/kg, route oral; conditions: plasma
# [12] = Volume of distribution at steady state in CD rat at 5 mg/kg, iv; format: ADME, organism-based; set-up: dose 5 mg/kg, route intravenous; conditions: in vivo, read-out: Vdss
# [13] = Oral bioavailability in CD rat at 10 mg/kg; format: ADME, organism-based; conditions: in vivo
# [14] = Clearance in CD rat at 5 mg/kg, iv; format: ADME, organism-based; set-up: dose 5 mg/kg, route intravenous; conditions: in vivo
# [15] = system: Glucokinase (Homo sapiens); experiment: Activation of glucokinase assessed as increase in Vmax at 1 uM relative to control
# [16] = system: Glucokinase (Homo sapiens); experiment: Activation of glucokinase assessed as […] in Km at 1 uM relative to control
# [17] = Tmax in CD rat at 30 mg/kg, po; format: ADME, organism-based; set-up: dose 30 mg/kg, route oral; conditions: in vivo
# [18] = Tmax in CD rat at 10 mg/kg, po; format: ADME, organism-based; set-up: dose 10 mg/kg, route oral; conditions: in vivo
# [19] = system: Glucokinase (Homo sapiens); experiment: Activity of glucokinase up to 10 uM
Activity [1],SMILES,further results
1.4 µM,O=C(Nc1nccs1)C(CC1CCCC1)c1cccc(S(=O)(=O)C(F)(F)F)c1 (configuration not stated),
1 µM,CNC(=O)NC(=O)C(CC1CCCC1)c1ccc(Cl)c(Cl)c1 (configuration not stated),
0.53 µM,CCNC(=O)NC(=O)C(CC1CCCC1)c1ccc(Cl)c(Cl)c1 (configuration not stated),
5.4 µM,CNC(=O)NC(=O)C(CC1CCCC1)c1ccc([N+](=O)[O-])cc1 (configuration not stated),
2.2 µM,C[S+]([O-])c1ccc(C(CC2CCCC2)C(=O)Nc2nccs2)cc1 (configuration not stated),
2.2 µM,CSc1ccc(C(CC2CCCC2)C(=O)Nc2nccs2)cc1 (configuration not stated),
0.84 µM,O=C(Nc1nccs1)C(CC1CCCC1)c1ccc([N+](=O)[O-])cc1 (configuration not stated),
3.8 µM,CNC(=S)NC(=O)C(CC1CCCC1)c1ccc(Cl)c(Cl)c1 (configuration not stated),
26 µM,O=C(O)c1cnc(NC(=O)C(CC2CCCC2)c2ccc(Cl)c(Cl)c2)s1 (configuration not stated),
0.5 µM,COC(=O)c1csc(NC(=O)C(CC2CCCC2)c2ccc(Cl)c(Cl)c2)n1 (configuration not stated),solubility [2]: 24 µg/mL
1.8 µM,O=C(Nc1nccs1)C(CC1CCCC1)c1ccc(SC(F)(F)F)cc1 (configuration not stated),
4.4 µM,NC(=O)NC(=O)C(CC1CCCC1)c1ccc(Cl)c(Cl)c1 (configuration not stated),
29 µM,O=C(O)c1csc(NC(=O)C(CC2CCCC2)c2ccc(Cl)c(Cl)c2)n1 (configuration not stated),
0.84 µM,O=C(Nc1nc(CCO)cs1)C(CC1CCCC1)c1ccc(Cl)c(Cl)c1 (configuration not stated),
0.94 µM,O=C(Nc1nccs1)C(CC1CCCC1)c1ccc(Cl)c(Cl)c1 (configuration not stated),solubility [2]: 5 µg/mL
8.4 µM,CCOC(=O)CCNC(=O)NC(=O)C(CC1CCCC1)c1ccc(Cl)c(Cl)c1 (configuration not stated),
,O=C(Nc1nccs1)C(Cc1ccccc1)c1ccc(Cl)c(Cl)c1 (configuration not stated),Activity [3]: inactive
1.3 µM,C=CCNC(=O)NC(=O)C(CC1CCCC1)c1ccc(Cl)c(Cl)c1 (configuration not stated),
28.2 µM,CNC(=O)NC(=O)C(CC1CCCC1)c1ccccc1 (configuration not stated),
0.92 µM,COC(=O)c1cnc(NC(=O)C(CC2CCCC2)c2ccc(Cl)c(Cl)c2)s1 (configuration not stated),
2.7 µM,CCOC(=O)c1csc(NC(=O)C(CC2CCCC2)c2ccc(Cl)c(Cl)c2)n1 (configuration not stated),
,CNC(=O)NC(=O)C(CCC1CCCC1)c1ccc(Cl)c(Cl)c1 (configuration not stated),Activity [3]: inactive

Activity [1],SMILES,further results
12 µM,NC(=O)NC(=O)C(CC1CCCCCC1)c1ccc(Cl)c(Cl)c1 (configuration not stated),
3.8 µM,CNC(=O)NC(=O)C(CC1CCCC1)c1ccc(Br)cc1 (configuration not stated),
8 µM,CCOC(=O)c1cnc(NC(=O)C(CC2CCCC2)c2ccc(Cl)c(Cl)c2)s1 (configuration not stated),
10 µM,NC(=O)NC(=O)C(CC1CCC1)c1ccc(Cl)c(Cl)c1 (configuration not stated),
1.4 µM,CNC(=O)NC(=O)C(CC1CCCC1)c1ccc(SC(F)(F)F)cc1 (configuration not stated),
0.19 µM,O=C(Nc1nccs1)C(CC1CCCC1)c1ccc(S(=O)(=O)C(F)(F)F)cc1 (configuration not stated),
0.41 µM,CNC(=O)NC(=O)[C@H](CC1CCCC1)c1ccc(Cl)c(Cl)c1,Activity (Mus musculus): Active; AUC(0-inf) [4]: 1460 ng·h/mL; bioavailability [5]: 13%; Activity (Pancreatic islet): Dose-dependent effect; Cmax [6]: 133 µg/mL; AUC(0-inf) [7]: 1880 ng·h/mL; Cmax [8]: 0.471 µg/mL; fold change (FC) [9]: 0.22; fold change (FC) [10]: 1.7; AUC(0-inf) [11]: 455 ng·h/mL; Vd [12]: 4.21 L/kg; bioavailability [13]: 12%; clearance [14]: 43.5 mL/min/kg; fold change (FC) [15]: 1.4; fold change (FC) [16]: 0.66; Tmax [17]: 3.3 h; Tmax [18]: 1.4 h
inactive,O=C(O)CNC(=O)NC(=O)C(CC1CCCC1)c1ccc(Cl)c(Cl)c1 (configuration not stated),
0.82 µM,COC(=O)Cc1csc(NC(=O)C(CC2CCCC2)c2ccc(Cl)c(Cl)c2)n1 (configuration not stated),
3.2 µM,COC(=O)CCNC(=O)NC(=O)C(CC1CCCC1)c1ccc(Cl)c(Cl)c1 (configuration not stated),
,O=C1NCCN1C(=O)C(CC1CCCC1)c1ccc(Cl)c(Cl)c1 (configuration not stated),Activity [3]: inactive
,O=C(O)CCNC(=O)NC(=O)C(CC1CCCC1)c1ccc(Cl)c(Cl)c1 (configuration not stated),Activity [3]: inactive
5.4 µM,CNC(=O)NC(=O)C(CC1CCCC1)c1ccc(Cl)cc1 (configuration not stated),
8.5 µM,CNC(=O)NC(=O)C(CC1CCCC1)c1ccc(F)c(F)c1 (configuration not stated),
0.99 µM,O=C(Nc1nc(CO)cs1)C(CC1CCCC1)c1ccc(Cl)c(Cl)c1 (configuration not stated),
,CS(=O)(=O)c1ccc([C@@H](CC2CCCC2)C(=O)Nc2nccs2)cc1 [Ro-281675],Activity (Mus musculus): Active; AUC(0-inf) [4]: 51700 ng·h/mL; Activity (Pancreatic islet): Dose-dependent effect; Cmax [6]: 1140 µg/mL; AUC(0-inf) [7]: 2770 ng·h/mL; Cmax [8]: 4300 µg/mL; AUC(0-inf) [11]: 5150 ng·h/mL; Vd [12]: 2.16 L/kg; bioavailability [13]: 92.8%; clearance [14]: 30 mL/min/kg; Tmax [17]: 4.7 h; Tmax [18]: 3.3 h
3.1 µM,O=C(Nc1nccs1)C(CC1CCCC1)c1ccc(Cl)cc1 (configuration not stated),
,CNC(=O)NC(=O)[C@@H](CC1CCCC1)c1ccc(Cl)c(Cl)c1,Activity [3]: inactive; Activity [19]: inactive
,CNC(=O)N(C)C(=O)C(CC1CCCC1)c1ccc(Cl)c(Cl)c1 (configuration not stated),Activity [3]: inactive
1.7 µM,O=C(Nc1nccs1)C(CC1CCCC1)c1cccc(Cl)c1 (configuration not stated),
0.75 µM,O=C(Nc1ncc(CO)s1)C(CC1CCCC1)c1ccc(Cl)c(Cl)c1 (configuration not stated),
8.9 µM,NC(=O)NC(=O)C(CC1CCCCC1)c1ccc(Cl)c(Cl)c1 (configuration not stated),

Activity [1],SMILES,further results
0.3 µM,CNC(=O)NC(=O)C(CC1CCCC1)c1ccc(S(=O)(=O)C(F)(F)F)cc1 (configuration not stated),
3.2 µM,CNC(=O)NC(=O)C(CC1CCCC1)c1ccc(SC)cc1 (configuration not stated),
40 µM,NC(=O)NC(=O)C(CC1CC1)c1ccc(Cl)c(Cl)c1 (configuration not stated),
1.3 µM,CCOC(=O)CNC(=O)NC(=O)C(CC1CCCC1)c1ccc(Cl)c(Cl)c1 (configuration not stated),
1.6 µM,Cc1nc(NC(=O)C(CC2CCCC2)c2ccc(Cl)c(Cl)c2)sc1C (configuration not stated),
1.5 µM,CNC(=O)NC(=O)C(CC1CCCC1)c1ccc(S(C)(=O)=O)cc1 (configuration not stated),
3.4 µM,O=C(NCCO)NC(=O)C(CC1CCCC1)c1ccc(Cl)c(Cl)c1 (configuration not stated),
,CC(C)CC(C(=O)NC(=O)N(C)C)c1ccc(Cl)c(Cl)c1 (configuration not stated),Activity [3]: inactive
1.2 µM,Cc1csc(NC(=O)C(CC2CCCC2)c2ccc(Cl)c(Cl)c2)n1 (configuration not stated),
1.3 µM,CCCNC(=O)NC(=O)C(CC1CCCC1)c1ccc(Cl)c(Cl)c1 (configuration not stated),
0.55 µM,COC(=O)CNC(=O)NC(=O)C(CC1CCCC1)c1ccc(Cl)c(Cl)c1 (configuration not stated),
0.61 µM,CCOC(=O)Cc1csc(NC(=O)C(CC2CCCC2)c2ccc(Cl)c(Cl)c2)n1 (configuration not stated),
6 µM,CNC(=O)NC(=O)C(CC(C)C)c1ccc(Cl)c(Cl)c1 (configuration not stated),
1.4 µM,CNC(=O)NC(=O)C(CC1CCCCC1)c1ccc(Cl)c(Cl)c1 (configuration not stated),
3.7 µM,CNC(=O)NC(=O)C(CC1CCCC1)c1cccc(Cl)c1 (configuration not stated),
29 µM,CC(C)CC(C(=O)NC(N)=O)c1ccc(Cl)c(Cl)c1 (configuration not stated),
8 µM,O=C(O)Cc1csc(NC(=O)C(CC2CCCC2)c2ccc(Cl)c(Cl)c2)n1 (configuration not stated),
,CCCCNC(=O)NC(=O)C(CC1CCCC1)c1ccc(Cl)c(Cl)c1 (configuration not stated),Activity [3]: inactive
6.3 µM,CC(C)CNC(=O)NC(=O)C(CC1CCCC1)c1ccc(Cl)c(Cl)c1 (configuration not stated),
,N=C(N)NC(=O)C(CC1CCCC1)c1ccc(Cl)c(Cl)c1 (configuration not stated),Activity [3]: inactive
0.64 µM,Cc1cnc(NC(=O)C(CC2CCCC2)c2ccc(Cl)c(Cl)c2)s1 (configuration not stated),
1 µM,CNC(=O)NC(=O)C(CC1CCCC1)c1cccc(S(=O)(=O)C(F)(F)F)c1 (configuration not stated),
